Measurements as given in ChEMBL document CHEMBL5236609, “Optimization of 1,2,4-Triazole-3-thiones toward Broad-Spectrum Metallo-β-lactamase Inhibitors Showing Potent Synergistic Activity on VIM- and NDM-1-Producing Clinical Isolates” (J Med Chem, 2022).
pIC50, pKi: −log10 of the molar value.

Experiments:
[1] = Inhibition of bacterial VIM-2 (unknown origin) expressed in Escherichia coli EXPRESS BL21(DE3) assessed as inhibition constant by measuring rate of substrate hydrolysis by UV-visible spectrophotometry; design: species or system Bacteria
How it was run: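 Reporter-substrate assay with purified MBL (1–70 nM final) in 50 mM HEPES pH 7.5 at 30 °C. […] Inhibitor 0.5–1000 μM final. Ki derived from the v0/vi vs [I] slope assuming competitive inhibition, or from a Dixon plot. Ki given when inhibition >70%, otherwise % inhibition at 100 μM. Triplicate.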

[2] = target: T1, Protein deacetylase HDAC6 (Homo sapiens) (UniProt Q9UBN7); assay: Inhibition of recombinant human His-tagged HDAC6 expressed in baculovirus expression system using fluorogenic peptide substrate measured after 45 mins at 100 uM relative to control
T1 sequence (whole entry): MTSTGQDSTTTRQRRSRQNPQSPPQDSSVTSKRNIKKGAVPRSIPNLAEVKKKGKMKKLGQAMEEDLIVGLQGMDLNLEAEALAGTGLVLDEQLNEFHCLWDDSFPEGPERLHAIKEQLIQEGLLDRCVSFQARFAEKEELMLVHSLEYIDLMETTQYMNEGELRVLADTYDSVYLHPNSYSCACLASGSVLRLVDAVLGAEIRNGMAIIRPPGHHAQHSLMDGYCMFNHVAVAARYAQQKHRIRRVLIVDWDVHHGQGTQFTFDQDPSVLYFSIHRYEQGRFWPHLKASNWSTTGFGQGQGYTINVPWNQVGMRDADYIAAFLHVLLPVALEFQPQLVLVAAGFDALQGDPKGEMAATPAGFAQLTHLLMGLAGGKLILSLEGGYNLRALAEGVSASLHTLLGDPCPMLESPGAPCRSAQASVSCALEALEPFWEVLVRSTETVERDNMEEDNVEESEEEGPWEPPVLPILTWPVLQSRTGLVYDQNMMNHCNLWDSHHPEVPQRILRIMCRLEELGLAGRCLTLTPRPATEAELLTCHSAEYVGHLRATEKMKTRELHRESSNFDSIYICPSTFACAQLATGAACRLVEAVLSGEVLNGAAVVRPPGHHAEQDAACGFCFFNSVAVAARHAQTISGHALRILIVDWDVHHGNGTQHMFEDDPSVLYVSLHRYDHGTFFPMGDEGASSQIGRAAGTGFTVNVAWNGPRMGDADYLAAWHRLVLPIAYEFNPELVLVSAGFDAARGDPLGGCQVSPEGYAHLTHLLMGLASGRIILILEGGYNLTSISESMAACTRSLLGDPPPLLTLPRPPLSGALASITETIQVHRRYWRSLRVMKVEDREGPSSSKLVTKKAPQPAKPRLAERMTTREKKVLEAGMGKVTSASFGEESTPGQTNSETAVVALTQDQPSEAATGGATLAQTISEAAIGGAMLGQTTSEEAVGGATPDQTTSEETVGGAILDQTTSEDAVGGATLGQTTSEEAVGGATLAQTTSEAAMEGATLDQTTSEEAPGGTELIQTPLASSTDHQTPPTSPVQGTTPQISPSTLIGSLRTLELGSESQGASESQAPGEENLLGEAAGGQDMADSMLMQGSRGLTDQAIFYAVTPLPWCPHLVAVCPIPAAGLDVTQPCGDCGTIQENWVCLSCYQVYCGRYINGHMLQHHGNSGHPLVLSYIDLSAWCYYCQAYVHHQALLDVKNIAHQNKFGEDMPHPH
How it was run: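 Human HDAC6 fluorimetric kit with Fluor de Lys substrate; panobinostat as control inhibitor. Percent inhibition at 100 μM, one experiment in duplicate.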

[3] = Metabolic stability in CD-1 mouse microsomes assessed as compound remaining after 40 mins LC-MS/MS analysis; assay type: ADME, Microsome; conditions: read-out: Activity
How it was run: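 Mouse liver microsomes, mixed gender, at 37 °C for 40 min; propranolol control. Reports t1/2, intrinsic clearance and % intact compound remaining at 40 min.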

Insulin-degrading enzyme = target: T2, Insulin-degrading enzyme (Homo sapiens, UniProt P14735); assay: Inhibition of recombinant human IDE using ATTO 655-Cys-Lys-Leu-Val-Phe-Phe-Ala-Glu-Asp-Trp as substrate measured after 45 mins by fluorescence assay
T2 sequence (P14735 whole entry): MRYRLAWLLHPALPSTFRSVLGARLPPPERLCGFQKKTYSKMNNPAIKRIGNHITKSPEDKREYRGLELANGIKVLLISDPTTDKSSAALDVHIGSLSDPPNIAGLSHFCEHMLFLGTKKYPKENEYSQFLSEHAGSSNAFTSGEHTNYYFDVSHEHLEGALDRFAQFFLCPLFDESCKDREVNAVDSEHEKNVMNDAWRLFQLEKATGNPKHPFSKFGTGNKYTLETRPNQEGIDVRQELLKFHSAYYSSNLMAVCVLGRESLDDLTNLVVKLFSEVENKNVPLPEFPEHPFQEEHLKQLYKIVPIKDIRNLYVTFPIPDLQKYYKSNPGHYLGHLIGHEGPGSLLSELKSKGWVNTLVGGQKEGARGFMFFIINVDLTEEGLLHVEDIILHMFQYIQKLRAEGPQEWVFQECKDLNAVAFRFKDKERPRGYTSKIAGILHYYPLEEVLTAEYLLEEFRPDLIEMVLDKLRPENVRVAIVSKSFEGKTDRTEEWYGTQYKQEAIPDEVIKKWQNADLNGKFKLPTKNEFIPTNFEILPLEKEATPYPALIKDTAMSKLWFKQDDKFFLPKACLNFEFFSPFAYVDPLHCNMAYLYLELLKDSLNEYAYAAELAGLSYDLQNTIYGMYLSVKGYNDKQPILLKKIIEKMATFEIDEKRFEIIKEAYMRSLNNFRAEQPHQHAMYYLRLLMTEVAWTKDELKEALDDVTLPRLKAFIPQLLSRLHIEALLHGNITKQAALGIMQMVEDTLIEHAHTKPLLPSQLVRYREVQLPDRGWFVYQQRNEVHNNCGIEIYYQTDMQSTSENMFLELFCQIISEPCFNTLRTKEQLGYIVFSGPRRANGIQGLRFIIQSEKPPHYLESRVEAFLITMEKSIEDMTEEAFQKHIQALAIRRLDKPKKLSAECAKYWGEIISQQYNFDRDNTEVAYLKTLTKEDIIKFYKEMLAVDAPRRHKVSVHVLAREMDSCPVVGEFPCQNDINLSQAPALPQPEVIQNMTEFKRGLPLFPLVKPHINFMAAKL

Row | SMILES | pKi [1] | inhibition [2] [%] | remaining at 40 min [3] [%] | pIC50 (Insulin-degrading enzyme)
1 | Cc1[nH]cnc1CN(Cc1c[nH]cn1)[C@@H](CCCn1c(-c2ccccc2)n[nH]c1=S)C(=O)O | 6.46 | < 100 | 98.1 | 4.46
2 | O=C(O)[C@H](CCn1c(-c2ccccc2)n[nH]c1=S)N(Cc1c[nH]cn1)Cc1c[nH]cn1 | 6.68 | < 100 | 91.2 | 4.77
3 | O=C(O)[C@H](CCCn1c(-c2ccc3ccccc3c2)n[nH]c1=S)N(Cc1c[nH]cn1)Cc1c[nH]cn1 | 6.96 | < 100 |  | 5.04
4 | O=C(O)[C@H](CCCn1c(-c2ccccc2)n[nH]c1=S)N(Cc1c[nH]cn1)Cc1c[nH]cn1 | 6.39 | < 100 |  | 4.70
5 | O=C(O)[C@H](CCCn1c(-c2ccccc2)n[nH]c1=S)N(Cc1ccccn1)Cc1ccccn1 | 6.02 | < 100 | 80.5 | 4.39
